Reference: ChEMBL document CHEMBL4033653, “Effect of 1,2,3-triazole salts, non-classical bioisosteres of miltefosine, on Leishmania amazonensis” (Bioorg Med Chem, 2017)

Columns and labels:
Leishmania amazonensis [1] = assay: Induction of lipid inclusions in Leishmania amazonensis IFLA/BR/1967/PH8 promastigotes at 20 uM after 24 hrs by Nile Red satining-based spectrofluorometric analysis relative to control; assay type: functional
Outline: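 WT (PH8) promastigotes at 1x10^7 cells/mL in exponential phase, cultured 24 h at 25 °C with or without 2.5–20.0 µM. Parasites incubated with Nile Red, then fluorescence measured spectrofluorometrically. Reported as arbitrary fluorescence units versus untreated parasites, mean of three experiments run in triplicate.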

Leishmania amazonensis [2] = assay: Induction of apoptosis in Leishmania amazonensis IFLA/BR/1967/PH8 promastigotes assessed as early apoptotic population at 5 uM after 24 hrs by Annexin V-FITC/PI staining based flow cytometric analysis (reference value: 5.29%); assay type: functional
Outline: (§1)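 Exponential-phase WT promastigotes (1x10^7 cells/mL) cultured 24 h at 25 °C; stained annexin V-FITC plus PI, flow cytometry with 10,000 events gated on parasites; quadrant percentages; three independent experiments.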

Leishmania amazonensis [3] = assay: Antileishmanial activity against Leishmania amazonensis IFLA/BR/1967/PH8 amastigotes infected in murine macrophages after 72 hrs by fluorometric analysis; assay type: functional; settings: IFLA/BR/1967/PH8, 72 h
[4] = Selectivity index, ratio of CC50 for mouse peritoneal macrophages to IC50 for Leishmania amazonensis IFLA/BR/1967/PH8 amastigotes transfected with red fluorescent protein
Outline: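 SI = CC50 for mouse peritoneal macrophages / RFP amastigote IC50. […] IC50: macrophages infected with RFP-expressing PH8 parasites, treated with 0.78–100.0 µM for 72 h; fluorescence read at 540 nm excitation/600 nm emission. Three experiments in duplicate.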

Leishmania amazonensis [5] = assay: Antileishmanial activity against Leishmania amazonensis IFLA/BR/1967/PH8 amastigotes infected in murine macrophages at 0.9 uM incubated for 72 hrs followed by compound washout measured after 72 hrs by microscopic method relative to control; assay type: functional; settings: IFLA/BR/1967/PH8, 72 h
Outline: (§2)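 Macrophages infected with WT PH8 parasites treated 72 h at 33 °C, 5% CO2; washed twice in PBS, then held in drug-free Warren's medium + 10% serum at 25 °C for 72 h; viable promastigotes counted microscopically versus untreated; three independent experiments in duplicate.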

Leishmania amazonensis [6] = assay: Induction of ROS accumulation in Leishmania amazonensis IFLA/BR/1967/PH8 promastigotes at 10 uM after 72 hrs by H2DCFDA staining-based fluorometric analysis relative to control; assay type: functional
Outline: (§3)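 WT exponential-phase promastigotes treated at 25 °C; adjusted to 2x10^7 cells in PBS, loaded with H2DCFDA 30 min dark at room temperature; fluorescence 485/528 nm versus untreated; three independent experiments.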

Leishmania amazonensis [7] = assay: Induction of apoptosis in Leishmania amazonensis IFLA/BR/1967/PH8 promastigotes assessed as early apoptotic population at 2.5 uM after 24 hrs by Annexin V-FITC/PI staining based flow cytometric analysis (reference value: 5.29%); assay type: functional
Leishmania amazonensis [8] = assay: Induction of apoptosis in Leishmania amazonensis IFLA/BR/1967/PH8 promastigotes assessed as early apoptotic population at 20 uM after 24 hrs by Annexin V-FITC/PI staining based flow cytometric analysis (reference value: 5.29%); assay type: functional; outline: as §1
Leishmania amazonensis [9] = assay: Antileishmanial activity against Leishmania amazonensis IFLA/BR/1967/PH8 amastigotes infected in murine macrophages at 3.6 uM incubated for 72 hrs followed by compound washout measured after 72 hrs by microscopic method relative to control; assay type: functional; settings: IFLA/BR/1967/PH8, 72 h; outline: as §2
Leishmania amazonensis [10] = assay: Antileishmanial activity against Leishmania amazonensis WHOM/BR/75/Josefa amastigotes transfected with green fluorescent protein infected in murine macrophages after 72 hrs by fluorometric analysis; assay type: functional
Outline: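 Infected murine macrophages treated 0.78-100.0 µM for 72 h; fluorescence read at 540/600 nm for RFP parasites (PH8) and 485/528 nm for GFP parasites (Josefa strain); IC50 from three independent experiments in duplicate.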

Leishmania amazonensis [11] = assay: Antileishmanial activity against Leishmania amazonensis IFLA/BR/1967/PH8 promastigotes after 72 hrs by MTT assay; assay type: functional
Leishmania amazonensis [12] = assay: Induction of ROS accumulation in Leishmania amazonensis IFLA/BR/1967/PH8 promastigotes at 5 uM after 72 hrs by H2DCFDA staining-based fluorometric analysis relative to control; assay type: functional; outline: as §3
[13] = Hemolytic activity in human erythrocytes at 9.4 to 150 uM relative to control; assay type: ADME, cell-based, Erythrocyte; settings: read-out: Activity
Outline: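 Fresh human red cells suspended in PBS incubated with the compound; 1% saponin as positive control, untreated as negative; three experiments in triplicate.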

Leishmania amazonensis [14] = assay: Induction of apoptosis in Leishmania amazonensis IFLA/BR/1967/PH8 promastigotes assessed as late apoptotic population at 2.5 uM after 24 hrs by Annexin V-FITC/PI staining based flow cytometric analysis (reference value: 2.62%); assay type: functional
Leishmania amazonensis [15] = assay: Induction of apoptosis in Leishmania amazonensis IFLA/BR/1967/PH8 promastigotes assessed as necrotic population at 10 uM after 24 hrs by Annexin V-FITC/PI staining based flow cytometric analysis (reference value: 0.03%); assay type: functional; outline: as §1
Leishmania amazonensis [16] = assay: Induction of mitochondrial membrane potential loss in Leishmania amazonensis IFLA/BR/1967/PH8 promastigotes at 5 uM after 24 hrs by JC-1 staining-based spectrofluorometric analysis relative to control; assay type: functional
Outline: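 Exponential WT promastigotes (1x10^7 cells/mL) treated 24 h at 25 °C; washed, JC-1 loaded, read at 485/528 and 540/600 nm; Δψm as 600/528 ratio, untreated = 100%; FCCP 20.0 µM for 30 min as positive control; three experiments in triplicate.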

Leishmania amazonensis [17] = assay: Induction of mitochondrial membrane potential loss in Leishmania amazonensis IFLA/BR/1967/PH8 promastigotes at 2.5 uM after 24 hrs by JC-1 staining-based spectrofluorometric analysis relative to control; assay type: functional
Outline: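 Exponential-phase WT (PH8) promastigotes at 1x10^7 cells/mL, treated 24 h at 25 °C with 2.5–20.0 µM, then harvested, washed and loaded with JC-1. Fluorescence read at 485/528 and 540/600 nm; ΔΨm taken as the 600/528 ratio. Untreated control set to 100%. Positive control was FCCP 20.0 µM for 30 min. Three experiments in triplicate.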

Leishmania amazonensis [18] = assay: Induction of apoptosis in Leishmania amazonensis IFLA/BR/1967/PH8 promastigotes assessed as late apoptotic population at 20 uM after 24 hrs by Annexin V-FITC/PI staining based flow cytometric analysis (reference value: 2.62%); assay type: functional; outline: as §1
Leishmania amazonensis [19] = assay: Induction of apoptosis in Leishmania amazonensis IFLA/BR/1967/PH8 promastigotes assessed as late apoptotic population at 10 uM after 24 hrs by Annexin V-FITC/PI staining based flow cytometric analysis (reference value: 2.62%); assay type: functional; outline: as §1
Leishmania amazonensis [20] = assay: Induction of apoptosis in Leishmania amazonensis IFLA/BR/1967/PH8 promastigotes assessed as necrotic population at 2.5 uM after 24 hrs by Annexin V-FITC/PI staining based flow cytometric analysis (reference value: 0.03%); assay type: functional
[21] = Selectivity index, ratio of CC50 for mouse peritoneal macrophages to IC50 for Leishmania amazonensis IFLA/BR/1967/PH8 amastigotes
Outline: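 SI = CC50 for mouse peritoneal macrophages / amastigote IC50. […] IC50: WT-infected macrophages treated with 0.78–100.0 µM in sterile water; burden scored by counting amastigotes and infected/uninfected cells in at least 200 macrophages. Three experiments in duplicate.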

Compound: CC(=O)[O-].CCCCCCCCCCn1cc(CO)[n+](C)n1
- fold change (FC) (Leishmania amazonensis [1]): 2.5
- Activity (Leishmania amazonensis [2]): 39.1%
- IC50 (Leishmania amazonensis [3]): 900 nM
- Ratio CC50/IC50 [4]: 115.9
- inhibition at 0.9 µM (Leishmania amazonensis [5]): 61.9%
- Activity (Leishmania amazonensis [6]): 54%
- Activity (Leishmania amazonensis [7]): 30.6%
- Activity (Leishmania amazonensis [8]): 30.92%
- inhibition at 3.6 µM (Leishmania amazonensis [9]): 83.1%
- IC50 (Leishmania amazonensis [10]): 800 nM
- IC50 (Leishmania amazonensis [11]): 2600 nM
- Activity (Leishmania amazonensis [12]): 40.7%
- hemolysis at up to 150 µM [13]: < 5%
- Activity (Leishmania amazonensis [14]): 0.82%
- Activity (Leishmania amazonensis [15]): 2.18%
- Activity (Leishmania amazonensis [16]): 20%
- Activity (Leishmania amazonensis [17]): 37.5%
- Activity (Leishmania amazonensis [18]): 16.88%
- Activity (Leishmania amazonensis [19]): 11.16%
- Activity (Leishmania amazonensis [20]): 0.16%
- Ratio CC50/IC50 [21]: 128.8
